The source of these data is article PMC3253265 (Immunity, 2011).

Assay [1] has as its system 42F3 T cells. Description: p3A1 antagonist assay. In kind it is cell-based. The note with it: 42F3 T cells stimulated with 100nM p4B3, range of p3A1 concentrations, same APC. The gist of the method:
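Antagonism assay: 42F3 hybridoma cells were stimulated with an agonist peptide at 100nM. The test peptide was added over a range of concentrations, and IL-2 production was read by ELISA. Anti-CD3 (2C11) and/or native peptide served as IL-2 sensitivity controls. No peptide and an irrelevant H2-Ld MCMV epitope controlled for peptide-independent IL-2.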

For assay [2], the system named is 42F3 TCR on CD8αβ− 42F3 T cells. Format: binding. The method in brief: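 42F3 hybridoma transfectants supplied the TCR. RBCs were biotinylated with biotin-X-NHS and then bound to streptavidin. Borosilicate beads were cleaned, silanized and reacted with streptavidin-maleimide. Both carried […] biotin-tagged single-chain H2-Ld-peptide complexes, the same ones used for SPR. Flow cytometry measured site densities of TCR on cells and pMHC on RBC or beads. Micropipette adhesion frequency and thermal fluctuation assays were run.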

The test system of assay [3] is 42F3 TCR. Description: SPR. The note with it: sc H2-L^d constructs. In kind it is binding, mouse.
For assay [4], the system named is 42F3 T cells. Description: Fluorescent sc H2-L^d-tetramer staining of 42F3 T cells. In kind it is cell-based.
Assay [5] relates to 42F3 TCR. Nature of the assay: Fluorescent 42F3-tetramer staining of peptide-loaded APCs. In kind it is cell-based. The gist of the method:
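Tetramers were made by complexing C-terminally biotinylated recombinant 42F3 TCR with PE-labelled streptavidin. They were used to stain peptide-loaded APCs, with fluorescence read by flow cytometry. Staining was compared against SPR-derived 3D affinities of the pMHC ligands.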

For assay [6], the system named is 42F3 T cells. Format: cell-based. The note with it: CD8+ and CD8− 42F3 T cell lines, peptide-loaded APCs, up to 100μM peptide.
Assay [7] has as its system 42F3 T cells. In kind it is cell-based. As to conditions: recombinant H2-L^d-Ig dimers, CD8+ 42F3 T cells, IL-2 release. The method in brief:
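CD8+ 42F3 hybridoma transfectants were stimulated with recombinant H2-Ld-Ig dimers loaded with peptide instead of APC-presented peptide. IL-2 release was read by ELISA. Anti-CD3 (2C11) and/or native peptide controlled IL-2 sensitivity. No-peptide and irrelevant H2-Ld MCMV epitope controls covered peptide-independent IL-2.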

Turning to SPLDSLWWI [p3A1], the “effect on agonist (p4B3) induced activation” value with 42F3 T cells [1] is recorded as “not influenced”. In addition, in assay [2], the 2D-Ackon result is given as “weak”. The “2D-koff, rank among the peptides” value in assay [2] (H2-L^d-peptide) was “slowest 2D-koff”. Besides, the “SPR derived 3D affinity (KA), rank among the peptides” value in the assay with 42F3 TCR [3] was “highest affinity”. Moreover, the “H2-L^d-peptide-tetramer staining of 42F3 T cells” value in the assay on 42F3 T cells [4] is “did not stain”. Moreover, in the assay on 42F3 TCR [5], the “42F3-tetramer staining of peptide-loaded APCs” value was “stain”. Also, the IL-2 response result with 42F3 T cells [6] was “failed to induce a strong IL-2 response”. The “stimulation of 42F3 T cells by peptide-loaded H2-L^d-Ig dimers” value in the assay with 42F3 T cells [7] is given as “failed to stimulate”.
